Source: ChEMBL document CHEMBL4325889, “Natural products hybrids: 3,5,4'-Trimethoxystilbene-5,6,7-trimethoxyflavone chimeric analogs as potential cytotoxic agents against diverse human cancer cells” (Eur J Med Chem, 2019)
The source made the active and inactive calls. No cut-off for these calls is given here.

Experiments:
HeLa [1] = assay: Induction of apoptosis in human HeLa cells assessed as early apoptotic cells after 12 hrs by Annexin V-FITC/propidium iodide staining based flow cytometry (reference value: 2.6%); type: functional
Summary of the method: (§1)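 HeLa human cervical cancer cells treated with increasing concentrations or for increasing incubation times. Cells stained with annexin V-FITC and propidium iodide and analysed by FACS. Gating: early apoptotic = annexin+/PI−, late apoptotic = annexin+/PI+.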

HeLa [2] = assay: Induction of apoptosis in human HeLa cells assessed as early apoptotic cells after 48 hrs by Annexin V-FITC/propidium iodide staining based flow cytometry (reference value: 2.6%); type: functional; summary of the method: as §1
HeLa [3] = assay: Induction of apoptosis in human HeLa cells assessed as necrotic cells at 2.5 uM by Annexin V-FITC/propidium iodide staining based flow cytometry (reference value: 2.2%); type: functional; summary of the method: as §1
HeLa [4] = assay: Induction of apoptosis in human HeLa cells assessed as live cells after 12 hrs by Annexin V-FITC/propidium iodide staining based flow cytometry (reference value: 92.9%); type: functional; summary of the method: as §1
HeLa [5] = assay: Induction of morphological changes in human HeLa cells assessed as apoptotic body formation at 10 uM after 48 hrs by DAPI staining based fluorescence microscopic method; type: functional, cell-based
Summary of the method: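 HeLa cells exposed to 10 µM for 48 h, then stained with DAPI. Nuclear shape, size and density (bright condensed, fragmented chromatin, apoptotic bodies) examined by fluorescence microscopy under 358 nm excitation, against untreated control cells.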

HeLa [6] = assay: Induction of apoptosis in human HeLa cells assessed as necrotic cells after 48 hrs by Annexin V-FITC/propidium iodide staining based flow cytometry (reference value: 0.9%); type: functional; summary of the method: as §1
HeLa [7] = assay: Induction of apoptosis in human HeLa cells assessed as late apoptotic cells after 12 hrs by Annexin V-FITC/propidium iodide staining based flow cytometry (reference value: 3.6%); type: functional; summary of the method: as §1
HeLa [8] = assay: Induction of apoptosis in human HeLa cells assessed as live cells after 48 hrs by Annexin V-FITC/propidium iodide staining based flow cytometry (reference value: 92.9%); type: functional; summary of the method: as §1
HeLa [9] = assay: Induction of apoptosis in human HeLa cells assessed as necrotic cells after 24 hrs by Annexin V-FITC/propidium iodide staining based flow cytometry (reference value: 0.9%); type: functional; summary of the method: as §1
HeLa [10] = assay: Induction of apoptosis in human HeLa cells assessed as early apoptotic cells at 2.5 uM by Annexin V-FITC/propidium iodide staining based flow cytometry (reference value: 5.7%); type: functional; summary of the method: as §1
HeLa [11] = assay: Induction of apoptosis in human HeLa cells assessed as live cells after 24 hrs by Annexin V-FITC/propidium iodide staining based flow cytometry (reference value: 92.9%); type: functional; summary of the method: as §1
HeLa [12] = assay: Induction of apoptosis in human HeLa cells assessed as late apoptotic cells at 5 uM by Annexin V-FITC/propidium iodide staining based flow cytometry (reference value: 6.9%); type: functional; summary of the method: as §1
HeLa [13] = assay: Induction of apoptosis in human HeLa cells assessed as late apoptotic cells after 48 hrs by Annexin V-FITC/propidium iodide staining based flow cytometry (reference value: 3.6%); type: functional; summary of the method: as §1
HeLa [14] = assay: Induction of apoptosis in human HeLa cells assessed as live cells at 10 uM by Annexin V-FITC/propidium iodide staining based flow cytometry (reference value: 85.2%); type: functional; summary of the method: as §1
HeLa [15] = assay: Induction of apoptosis in human HeLa cells assessed as early apoptotic cells at 5 uM by Annexin V-FITC/propidium iodide staining based flow cytometry (reference value: 5.7%); type: functional; summary of the method: as §1
HeLa [16] = assay: Induction of apoptosis in human HeLa cells assessed as late apoptotic cells at 2.5 uM by Annexin V-FITC/propidium iodide staining based flow cytometry (reference value: 6.9%); type: functional; summary of the method: as §1
HeLa [17] = assay: Induction of apoptosis in human HeLa cells assessed as late apoptotic cells at 10 uM by Annexin V-FITC/propidium iodide staining based flow cytometry (reference value: 6.9%); type: functional; summary of the method: as §1
HeLa [18] = assay: Induction of apoptosis in human HeLa cells assessed as early apoptotic cells after 24 hrs by Annexin V-FITC/propidium iodide staining based flow cytometry (reference value: 2.6%); type: functional; summary of the method: as §1
HeLa [19] = assay: Cell cycle arrest in human HeLa cells assessed as accumulation at sub-G1 phase up to 10 uM by propidium iodide staining based flow cytometry (reference value: 6.24%); type: functional
HeLa [20] = assay: Induction of apoptosis in human HeLa cells assessed as necrotic cells at 5 uM by Annexin V-FITC/propidium iodide staining based flow cytometry (reference value: 2.2%); type: functional; summary of the method: as §1

**Q.** How did the Activity (HeLa [1]) turn out when `COc1cc(NC(=O)c2cccc(-c3cc(=O)c4c(OC)c(OC)c(OC)cc4o3)c2)cc(OC)c1OC` was run?
**A.** Its Activity is 4.2%.

**Q.** What about the Activity (HeLa [2]) of the same compound?
**A.** The Activity was 24%.

**Q.** What about the Activity (HeLa [3]) of the same compound?
**A.** The Activity was 2.4%.

**Q.** And the Activity (HeLa [4])?
**A.** The Activity was 89.3%.

**Q.** And the Activity (HeLa [5])?
**A.** The Activity was “Active”.

**Q.** And the Activity (HeLa [6])?
**A.** The Activity was 3.7%.

**Q.** And the Activity (HeLa [7])?
**A.** The Activity was 5.5%.

**Q.** And the Activity (HeLa [8])?
**A.** The Activity was 33.2%.

**Q.** And the Activity (HeLa [9])?
**A.** The Activity was 1.8%.

**Q.** What about the Activity (HeLa [10]) of the same compound?
**A.** Its Activity is 11.8%.

**Q.** What about the Activity (HeLa [11]) of the same compound?
**A.** Its Activity is 80.3%.

**Q.** What about the Activity (HeLa [12]) of the same compound?
**A.** Its Activity is 13.8%.

**Q.** And the Activity (HeLa [13])?
**A.** Its Activity is 39.1%.

**Q.** What about the Activity (HeLa [14]) of the same compound?
**A.** The Activity was 43.7%.

**Q.** What about the Activity (HeLa [15]) of the same compound?
**A.** The Activity was 21.1%.

**Q.** What about the Activity (HeLa [16]) of the same compound?
**A.** The Activity was 6.8%.

**Q.** And the Activity (HeLa [17])?
**A.** The Activity was 21.2%.

**Q.** And the Activity (HeLa [18])?
**A.** Its Activity is 13.4%.

**Q.** And the Activity (HeLa [19])?
**A.** The Activity was 19.14%.

**Q.** And the Activity (HeLa [20])?
**A.** Its Activity is 5.7%.
